Source: PubChem (several laboratories)
PostGolgi ctrl: growth inhibition of yeast control strain, primary screen, counter-screen for post-Golgi transport modulator project; efflux-deficient yeast background strain, growth absorbance A615, 16 h; inhibition, % at 10 µM; 98,000 tested, 5% active
PLAP activator: PLAP enzyme activators, biochemical, luminescence, HTS; Alkaline phosphatase, placental type (Homo sapiens), P05187; purified PLAP enzyme, luminescent substrate read-out; stronger effect = higher value; activation fold at 20 µM; 96,000 tested, 1.2% active; AID 696, 2007; in the data active = activation fold above about 2
PostGolgi yeast: phenotypic screen on post-Golgi transport, primary screen | inhibition, % at 10 µM | 98,000 tested, 0.9% active | post-Golgi transport phenotypic cell assay;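 also: yeast cells grown in 1536-well plates; yeast grown about 18 h at 30C before absorbance read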
HePTP inh: inhibitors of human HePTP phosphatase, primary screen, biochemical, absorbance, leukemia target; Tyrosine-protein phosphatase non-receptor type 7 (Homo sapiens), P35236; recombinant HePTP phosphatase activity, OD absorbance; inhibition, % at 20 µM; 110,000 tested, 0.64% active; AID 521, 2006; in the data active = inhibition above about 50%
Target sequence (P35236 whole entry, looked up): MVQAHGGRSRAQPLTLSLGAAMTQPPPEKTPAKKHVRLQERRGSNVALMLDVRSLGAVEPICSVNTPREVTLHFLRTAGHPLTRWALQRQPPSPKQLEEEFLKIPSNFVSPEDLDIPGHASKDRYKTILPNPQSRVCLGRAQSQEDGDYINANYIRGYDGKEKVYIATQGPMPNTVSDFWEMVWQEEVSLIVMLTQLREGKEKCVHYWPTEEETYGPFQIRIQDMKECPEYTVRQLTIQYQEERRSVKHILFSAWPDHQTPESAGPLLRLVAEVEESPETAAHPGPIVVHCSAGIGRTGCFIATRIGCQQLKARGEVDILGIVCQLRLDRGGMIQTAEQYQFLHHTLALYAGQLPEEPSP
tolC growth inh: growth inhibitors of E. coli tolC mutant, primary screen, strain BW25113 ΔtolC::kan, 384-well; OD615; growth inhibition, % at 10 µM (by protocol); 65,000 tested, 2.2% active;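 active = growth inhibition at or above a cutoff equal to the mean over every tested compound plus 3 SD, cut at about 60% in these data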;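 also: growth measured after 20 h incubation at 37 °C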
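Test system: E. coli BW25113 ΔtolC::kan bacteria | Medium: Kanamycin-containing LB broth (50 µg/mL) | Dosing: One dose of 10 µM final | Times: 20 h incubation with compound, 37 °C | Detection: Optical density read at 615 nm | Read-out basis: Percent growth inhibition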
E coli WT exp: growth inhibitors of wild-type E. coli, primary screen, strain BW25113, expanded library, OD600 | OD600 absorbance | growth inhibition, % at 100 µM | 98,000 tested, 0.15% active | AID 710, 2007;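 active = growth inhibition above about 50% at one test dose, limit read from the data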;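 also: growth measured after 20 h incubation at 37 °C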
Numbers stand for hits; n = inactive; x = not tested or not shown. Compounds with a hit are over-represented: about 5.4% of the library has one in this group of screens. Rule as the data show it, unless noted: active = inhibition above about 30%; inactive = the rest.

SMILES	PostGolgi ctrl	PLAP activator	PostGolgi yeast	HePTP inh	tolC growth inh	E coli WT exp
Cc1ccc2oc(-c3ccc(C)c(NC(=O)c4ccc(Cl)cc4Cl)c3)nc2c1	x	x	x	n	x	x
CCOc1ccc(NC2CC(=O)N(c3ccccc3F)C2=O)cc1 (stereo not given)	x	x	x	n	x	x
O=C(/C=C/c1ccc(F)cc1)NC(=S)Nc1cccc([N+](=O)[O-])c1	x	x	x	n	x	x
CCCCCCC1CCC(C(=O)NC(CCSC)C(=O)NC(C(=O)OC)C(C)C)CC1 (stereo not given)	n	2.2	n	x	x	n
Cc1cc(N)ccc1-n1c(C)ccc1C	n	n	n	n	n	n
Cc1ccc(-c2nc(N)sc2-c2ccc([N+](=O)[O-])cc2)cc1	x	x	x	n	x	x
N#CC(C#N)=C/C(C#N)=C(/N)N1CCN(c2ccc(Cl)cc2)CC1	30.6	n	47.5	x	x	n
O=C1c2ccccc2C(=O)c2c1oc(C(F)(F)F)c2C(=O)c1ccccc1	56.2	n	103.8	n	x	n
Nc1ccc(O)c2c1C(=O)c1c(N)ccc(O)c1C2=O	x	x	x	n	x	x
COc1ccc(CNc2nc(-c3cccnc3)nn2C(=O)c2cccs2)cc1	40.1	x	n	n	n	n
O=C(CN1CCCCCC1)N/N=C/c1cccs1	n	2.5	n	x	x	n
Cc1n[nH]c(=S)n1/N=C/c1ccc(-c2ccccc2[N+](=O)[O-])o1	n	2	n	x	x	n
Cc1ccc(NC(=O)c2ccco2)cc1NC(=O)c1ccccc1	x	x	x	n	x	x
COc1ccc2c(c1)c1nnc(SC)nc1n2C	87	n	58	n	n	n
COc1ccc(CC(=O)Nc2c3c(nn2-c2cccc(Cl)c2)CS(=O)(=O)C3)cc1	34	n	n	n	n	n
CCC(=O)N1CCN(c2ccc(NC(=O)c3cc4ccccc4o3)cc2Cl)CC1	38	n	n	n	n	n
CCN1CCN(Cc2cccc(Oc3ccccc3)c2)CC1	n	2.2	n	x	x	n
COc1cccc(NC(=O)C2C(c3ccccc3)=C2c2ccccc2)c1	x	x	x	n	x	x
CCCCCn1c(N2CCN(c3cccc(Cl)c3)CC2)nc2c1c(=O)[nH]c(=O)n2C	n	2	n	n	n	n
COC(=O)CN(c1cc(Cl)ccc1OC)S(=O)(=O)c1ccc(C)c([N+](=O)[O-])c1	x	x	x	n	x	x
Cc1ccc2[nH]c3c(N4CCc5ccccc5C4)ncnc3c2c1	43	n	n	x	x	n
CC(=O)c1cccc(NC(=O)Nc2ccc(Cl)cc2)c1	x	x	x	n	x	x
CC(C)CNc1nc(Oc2ccc(=O)n(-c3ccccc3)n2)nc(N2CCOCC2)n1	n	n	n	n	n	n
O=C(CSc1nc2ccccc2o1)c1ccc(Cl)cc1Cl	x	x	x	n	x	x
Cc1cc(C(=O)CSc2n[nH]c(N)n2)c(C)n1-c1cc(F)ccc1F	n	2.4	n	n	n	n
SMILES	PostGolgi ctrl	PLAP activator	PostGolgi yeast	HePTP inh	tolC growth inh	E coli WT exp
CCOC(=O)c1ccc(NC(=O)CC2OCCN(CC)C2=O)cc1 (stereo not given)	35	n	n	n	n	n
CCCCc1nn(-c2cc(Cl)ccc2OC)c2c1C(=O)CC(C)(C)C2	32	n	n	x	x	n
Cn1ccnc1SCc1ccc(C(=O)O)cc1	x	x	x	n	x	x
CCc1nc2ccccc2c(=O)n1NC(=O)c1c(O)c2ccccc2[nH]c1=O	n	n	n	n	85.0	n
CC(C)(C)c1[nH]nc2c1C(c1cccnc1)C(C#N)=C(N)O2 (stereo not given)	n	n	n	n	n	n
CCOc1ccc(C2C(C(=O)OC)=C(C)NC(C)=C2C(=O)OC)cc1OC	x	x	x	n	x	x
O=C1N=C(N2CCOCC2)S/C1=C/c1ccc(Cl)cc1	x	x	x	102	x	x
O=C(Cn1c(=O)n(Cc2ccc3c(c2)OCO3)c(=O)c2ccccc21)N1CCCc2ccccc21	50	x	n	n	n	n
CCOC(=O)C1=C(O)/C(=C\c2ccc3c(c2)OCO3)SC1=Nc1ccccc1	x	x	x	n	x	x
COc1ccc(OC)c(C(c2c(C)[nH]n(-c3ccccc3)c2=O)c2c(C)[nH]n(-c3ccccc3)c2=O)c1	x	x	x	104	x	x
Brc1ccccc1-c1nnc2sc(-c3ccc4c(c3)OCCO4)nn12	60	n	n	n	n	n
CCCNS(=O)(=O)c1ccc(CCC(=O)N2CCN(c3ccc(OC)cc3)CC2)cc1	53	n	n	x	x	n
COc1ccc(-c2nc(-c3ccccc3)nc(N3CCN(C)CC3)c2C#N)cc1	33	n	n	x	x	n
CN(C)c1ccc(C2/C(=C(\O)c3ccccc3)C(=O)C(=O)N2c2cccnc2)cc1 (stereo not given)	x	x	x	n	x	x
c1ccc(-c2ccccn2)nc1	x	x	x	x	n	x
CCCCc1nc(NCC2CCCO2)c(C#N)c2c1COC(C)(C)C2 (stereo not given)	96	x	n	n	n	n
COC(=O)CSc1ncnc2c1sc1nc(-c3ccco3)c3c(c12)CC(C)(C)OC3	n	n	n	n	n	n
O=C(O)CCCN1C(=O)/C(=C/c2ccccc2Cl)SC1=S	x	x	x	n	x	x
CC(=O)c1sc(Nc2nc3ccc(F)cc3s2)nc1C	n	2.3	n	n	n	n
COc1ccc(N2C(=O)C3ON(c4ccccc4)C(c4ccncc4)C3C2=O)cc1 (stereo not given)	x	x	x	n	x	x
O=C(O)c1cccc(NC(=O)c2cc3cc([N+](=O)[O-])ccc3oc2=O)c1	x	x	x	n	x	x
N#CC(C(=O)Nc1cccc2ccccc12)=C1CCCC1	x	x	x	n	x	x
O=C(c1cn(-c2ccccc2)nc1-c1cccs1)N1CCN(c2ccc(F)cc2)CC1	48	n	n	x	x	n
O=C(CN1C(=O)c2ccccc2C1=O)Nc1cccc2ncccc12	x	x	x	n	x	x
O=C(NC1CCCCCC1)c1cccc(N2CCCC2=O)c1	n	n	n	n	n	n
SMILES	PostGolgi ctrl	PLAP activator	PostGolgi yeast	HePTP inh	tolC growth inh	E coli WT exp
O=C(Oc1c(Cl)cc(Cl)c2cccnc12)N1CCCCC1	42.8	n	n	n	n	n
CCOC(=O)c1csc(NC(=O)c2ccc([N+](=O)[O-])o2)n1	x	x	x	n	x	x
COc1ccc(-c2cc(-c3ccc(C)cc3)nc(N/N=C/c3cccnc3)n2)cc1OC	x	x	x	n	x	x
COc1ccc(-c2nc(-c3cccc(C)c3)nc(N3CCN(C)CC3)c2C#N)cc1	n	n	n	x	x	n
COc1ccc(O)c(-c2[nH]ncc2C(=O)c2ccccc2)c1	n	x	n	n	n	n
O=C(c1ccco1)c1cn[nH]c1-c1ccc(Cl)cc1O	n	2.9	n	n	n	n
O=C(/C=C/c1ccc([N+](=O)[O-])cc1)Nc1ccc2ccccc2c1	x	x	x	n	x	x
Cc1ccc(C)n1-c1cc(C(=O)O)ccc1Cl	x	x	x	103	x	x
Cc1ccccc1NC(=O)C1CCCN(S(=O)(=O)c2cnc[nH]2)C1 (stereo not given)	60	n	n	n	n	n
CC(C)CC(c1nnnn1Cc1ccco1)N1CCN(c2cccc(Cl)c2)CC1 (stereo not given)	39.9	n	n	n	n	n
O=C(c1ccccc1Cl)N1CCN(c2ccccn2)CC1	n	n	n	n	n	n
Cc1ccc2c(c1)cc(CN(Cc1cccs1)C(=O)c1ccco1)c1nnnn12	42	n	n	n	n	n
O=C(N/N=C\c1ccccn1)C1COc2cc3ccccc3cc2O1 (stereo not given)	n	2	n	x	x	n
COc1ccc(C/C(O)=C(\C#N)c2nc3ccccc3s2)cc1	n	n	n	n	74	n
Cc1nc(C)c(C(=O)/C=C(\O)C(=O)O)o1	x	x	x	n	x	x
S=C(c1cn(-c2ccccc2)nc1-c1cccs1)N1CCOCC1	x	x	x	n	x	x
O=c1c2cc3ccccc3n2cnn1Cc1ccccc1F	n	x	n	n	75	n
CC1(C)COC(c2cccn2Cc2ccc(F)cc2Cl)=N1	n	n	n	x	x	n
